Screens: PubChem BioAssay, several laboratories
The list is not random: actives were taken first. Their share in the collection is about 1.7%.
APOBEC3A inh: APOBEC3A ssDNA deaminase inhibitors, primary screen, selectivity assay for APOBEC3G inhibitor project, biochemical, FAM/TAMRA oligo cleavage fluorescence | DNA dC->dU-editing enzyme APOBEC-3A (Homo sapiens), P31941 | recombinant A3A, FAM/TAMRA ssDNA deamination fluorescence | inhibition, % at 20 µM | 330,000 tested, 0.41% active | AID 493011, 2011;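 active = at least 40% inhibition at 20 µM here, with at most 30% in a related deaminase screen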;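 note: plate controls were A3A with DMSO for no effect and wells lacking A3A enzyme for full effect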
Target sequence (P31941 whole entry, looked up): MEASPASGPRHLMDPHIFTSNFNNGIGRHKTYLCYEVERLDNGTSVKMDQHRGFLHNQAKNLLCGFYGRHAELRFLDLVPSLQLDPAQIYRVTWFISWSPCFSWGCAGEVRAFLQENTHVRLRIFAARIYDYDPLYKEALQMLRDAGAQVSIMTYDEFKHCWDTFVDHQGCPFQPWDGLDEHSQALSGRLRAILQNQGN
CAL PDZ FP-1: CAL PDZ peptide-binding inhibitors, primary screen, biochemical, fluorescence polarization, Cer-tagged CAL PDZ, HTS; inhibition, % at 20 µM; purified CAL PDZ, TMR-peptide fluorescence polarization, 1 h; 330,000 tested, 0.02% active; AID 504414, 2011; Golgi-associated PDZ and coiled-coil motif-containing protein (Homo sapiens), Q9HD26;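 active = highest replicate inhibition of at least 40%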;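 note: plate controls were DMSO neutral control wells for no effect and unlabeled competitor peptide control wells for full effect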
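Control set: unlabelled peptide and DMSO controls / Material: purified CerCALP PDZ construct / Timing: 1 h incubation at room temperature before polarization reading / Doses: 20 µM, one dose / Detection: fluorescence polarization (mP)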
C-LANA FP: inhibitors of KSHV C-LANA binding to DNA, primary screen, biochemical, fluorescence polarization, FAM-LBS DNA, MBP-C-LANA, single point; Kaposi's sarcoma herpesvirus LANA C-terminal domain (residues 932-1162) DNA binding; inhibition, % at 9 µM; 340,000 tested, 0.078% active; AID 504423, 2011;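 active = highest replicate inhibition at or above 60% at 9 µM, even if other replicates fall short; inactive = all replicates below 60% inhibition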;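 note: 0% = neutral control wells and 100% = 4 µM acridine orange control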
CAL PDZ FP-2: untagged CAL PDZ binding inhibitors, primary screen, biochemical, fluorescence polarization, HTS | purified CAL PDZ, TMR-peptide fluorescence polarization, 1 h | inhibition, % at 24.9 µM | 300,000 tested, 0.92% active;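 active = mean inhibition of at least 30% with at least half of replicates also reaching 30%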;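 note: 0% = DMSO neutral control and 100% = excess unlabeled competitor peptide PRC23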
Keap1-Nrf2 PPI: Keap1-Nrf2 protein-protein interaction inhibitors, primary screen, biochemical, fluorescence polarization, single point; Kelch-like ECH-associated protein 1 (Homo sapiens), Q14145; Keap1 Kelch-Nrf2 peptide fluorescence polarization, 1536-well; inhibition, % at 9.4 µM; 340,000 tested, 0.15% active; in the data active = inhibition above about 12%;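 note: human Keap1 Kelch domain with fluorescein labeled Nrf2 9mer peptide probe; 0% = neutral control wells and 100% = peptide positive control; higher means more block of Keap1 binding to Nrf2 peptide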
APOBEC3G inh: APOBEC3G DNA deaminase inhibitors, primary screen, biochemical, fluorescence, single-stranded DNA substrate, uHTS. 330,000 tested, 0.28% active. recombinant A3G, ssDNA deamination FAM/TAMRA fluorescence. DNA dC->dU-editing enzyme APOBEC-3G (Homo sapiens), Q9HC16. inhibition, % at 20 µM;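 active = inhibition of at least 40% at 20 µM, with no more than 30% in the related APOBEC3A deaminase screen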;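 note: plate controls were DMSO wells with A3G for no effect and wells lacking A3G enzyme for full effect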
Target sequence (Q9HC16 whole entry, looked up): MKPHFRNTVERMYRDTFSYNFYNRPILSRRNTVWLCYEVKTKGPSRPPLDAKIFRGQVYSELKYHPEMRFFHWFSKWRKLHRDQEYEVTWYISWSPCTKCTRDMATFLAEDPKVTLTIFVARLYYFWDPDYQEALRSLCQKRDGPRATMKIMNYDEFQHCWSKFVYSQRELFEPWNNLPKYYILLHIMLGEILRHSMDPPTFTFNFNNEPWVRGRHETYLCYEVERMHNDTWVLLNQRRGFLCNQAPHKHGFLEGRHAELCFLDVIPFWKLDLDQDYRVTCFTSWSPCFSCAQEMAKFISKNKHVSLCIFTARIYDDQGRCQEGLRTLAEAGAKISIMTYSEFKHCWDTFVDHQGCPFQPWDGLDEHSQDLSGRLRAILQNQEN
A3A conf: APOBEC3A deaminase inhibitors, retest, confirmation, selectivity assay for APOBEC3G inhibitor project, biochemical, single concentration, fluorescence readout; 1,400 tested, 63% active; inhibition, % at 20 µM; AID 493151, 2011; recombinant A3A, ssDNA deaminase UDG fluorescence assay; shares compounds with APOBEC3A inh;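 active = inhibition reaching a set limit, 80% of the first screen's cutoff, at 20 µM in any replicate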;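 note: plate controls were DMSO wells with A3A for no effect and wells lacking A3A enzyme for full effect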
UDG A3A counter: E. coli UDG inhibitors, confirmation, counter-screen for APOBEC3A inhibitor project, biochemical, single concentration, fluorescence, FAM/TAMRA oligo; inhibition, % at 20 µM; AID 504714, 2011; shares compounds with APOBEC3A inh; UDG counterscreen, FAM/TAMRA uracil oligo fluorescence; 1,000 tested, under 10 active; call rule not given here
* hit, by the source's call; u = inconclusive; x = no result shown.

SMILES	APOBEC3A inh	CAL PDZ FP-1	C-LANA FP	CAL PDZ FP-2	Keap1-Nrf2 PPI	APOBEC3G inh	A3A conf	UDG A3A counter
Cn1nc([N+](=O)[O-])nc1S(C)(=O)=O	88*	0	1	3	3	10	88*	-4
CC1=CC(C)(C)[N+](C)(C)c2ccc(C)cc21	45*	0	-2	-2	0	12	71*	0
O=C(CN(c1ccccn1)S(=O)(=O)c1ccccc1)N/N=C/c1cccc([N+](=O)[O-])c1	44*	0	-1	2	-3	4	15	x
CCN1CCN(c2ccccc2NC(=O)c2ccc(-n3cccn3)cc2)CC1	46*	-2	2	-2	-5	9	28	x
O=C(O)CC(CC(=O)Nc1ccc(Oc2ccccc2)cc1)c1ccccc1 (centres undefined)	-2	-1	-2	-2	-3	-4	x	x
O=C(/C=C/c1ccco1)N1CCN(S(=O)(=O)c2ccccc2)CC1	41*	-2	1	u	-4	14	29	x
COC(=O)c1cc2c(n1S(=O)(=O)c1ccc(C)cc1)C(=O)C(=O)c1[nH]cc(C(=O)OCc3ccccc3)c1-2	x	2	0	5	-5	x	x	x
CCOc1ccc(NC(=S)N2CCC(NC(=O)C3CCCCC3)CC2)cc1	-4	0	0	x	0	-6	x	x
O=C(COc1ccccc1Cl)Nc1cccnc1	0	-3	1	-1	-1	0	x	x
CCOc1ccc(OCCCC(=O)N2CCN(S(=O)(=O)c3ccc(Cl)cc3)CC2)cc1	70*	-2	-1	-1	-3	15	77*	-2
O=C(NNc1ccccc1)NC(Cc1ccccc1)C(=O)O (centres undefined)	x	0	1	-2	-3	x	x	x
CC12CC(O)C3c4ccc(O)cc4CCC3C1CC/C2=N\O (centres undefined)	51*	0	0	2	1	-13	1	2
COc1ccccc1NC(=O)COC(=O)c1cc2c(s1)CCC2	56*	-1	0	-2	3	6	46*	-1
S=c1sc(SCCOc2ccccc2)nn1-c1ccccc1	0	-3	0	-3	-4	-2	x	x
COC(=O)C1=C(C)N(Cc2ccccc2)C(=NCCc2cccnc2)N[C@H]1c1ccccc1	80*	-1	1	3	6	27	74*	-3
CCOc1c(Br)cc(Br)cc1/C=C1\SC(N)=NC1=O	69*	-1	2	-20	3	18	82*	2
Cc1ccc(OCCNC(=O)CCNS(=O)(=O)c2ccc3ccccc3c2)cc1	2	-2	-3	-1	-11	-3	x	x
O=C(NC1CCCCC1)C12CC3CC(C1)CC(n1cncn1)(C3)C2	-3	-1	-1	-4	-1	5	x	x
CCN(Cc1ccc(OC)c(F)c1)C(=O)C1CCCO1 (centres undefined)	56*	-1	0	-6	-4	5	32*	-3
O=C(O)c1cccc(-c2ccc(/C=C3/SC(=Nc4ccccc4)N(Cc4cccnc4)C3=O)o2)c1	52*	x	4	-4	-7	20	33*	2
O=C1CCCC(O)=C1Sc1ccccc1C(=O)O	55*	-2	5	0	-5	6	57*	-6
CC1CCCCN1CCNC(=O)c1ccc2c(=O)n(Cc3ccc(Cl)cc3)c(=S)[nH]c2c1 (centres undefined)	-6	-5	0	-5	-2	-7	x	x
COc1cc(C(c2c(C(=O)O)[nH]c3ccccc23)c2c(C(=O)O)[nH]c3ccccc23)ccc1OCc1ccccc1	-5	-1	5	x	5	-2	x	x
CC(=O)c1ccc(S(=O)(=O)N2Cc3ccccc3CC2C(=O)O)cc1 (centres undefined)	56*	1	3	-3	2	19	56*	2
CN1CCN(CC(=O)Nc2sc3c(c2C(=O)Nc2ccccc2)CCCC3)CC1	57*	-2	1	-1	0	6	43*	-2
SMILES	APOBEC3A inh	CAL PDZ FP-1	C-LANA FP	CAL PDZ FP-2	Keap1-Nrf2 PPI	APOBEC3G inh	A3A conf	UDG A3A counter
O=C(N/N=C/c1cc(Br)c(Br)o1)c1ccc2c(c1)OCCO2	76*	-3	1	x	-2	28	50*	-1
CCOc1ccc(NC(=O)Cn2ncc3ccccc32)cc1	-1	0	1	1	0	-5	x	x
Cc1ccc(NC(=S)N(CCN2CCOCC2)Cc2cc3cc4c(cc3[nH]c2=O)OCCO4)cc1	1	-2	0	-3	-4	-5	x	x
O=C(Nc1cc(S(=O)(=O)N2CCOCC2)ccc1O)c1ccc(S(=O)(=O)N2CCCCC2)cc1	0	0	1	-2	-4	-5	x	x
COc1ccc(C(=O)C[N+]2(C)CCOCC2)cc1	64*	-3	-1	0	-6	20	67*	-2
CC1(C)CC(=O)C(C(=O)C2CCN(S(=O)(=O)c3ccccc3)CC2)C(=O)C1	47*	1	1	-3	-3	-7	-5	1
O=C(NCC(=O)N1CCN(c2ccccc2)CC1)c1cccs1	-3	-1	0	0	-4	-5	x	x
Cc1cc2c(n1-c1ccc(C(=O)O)cc1)CCCCC2	92	x	x	x	x	82	x	x
O=C(Nc1ccccc1N1CCN(c2ccc(F)cc2)CC1)c1ccccc1	0	-4	0	4	-4	-3	x	x
